Experimental data published in ChEMBL document CHEMBL1145833, “Studies on the synthesis and biological properties of non-carrier-added [(125)I and (131)I]-labeled arylalkylidenebisphosphonates: potent bone-seekers for diagnosis and therapy of malignant osseous lesions” (J Med Chem, 2003).

Experiments:
Conditions in all cases: in vivo
[1] = organism: Mus musculus; assay: Distribution of compound in blood tissue of mice after 24 hr injection time was determined; format: ADME, organism-based
Outline: (§1)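 Healthy athymic nude mice (balb/c nu/nu, 20–25 g, both sexes) received 50–400 KBq radioiodinated bisphosphonate in 100 µL phosphate buffer pH 6–7 by tail-vein injection. Three animals were sacrificed per time point. Tissues were excised, weighed and gamma-counted. Values are % injected dose per gram tissue, mean ± 1 SD, n = 3.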

[2] = organism: Mus musculus; assay: Distribution of compound in lungs tissue of mice after 24 hr injection time was determined; format: ADME, organism-based, Lung; outline: as §1
[3] = organism: Mus musculus; assay: Distribution of compound in kidneys tissue of mice after 24 hr injection time was determined; format: ADME, organism-based, Kidney; outline: as §1
[4] = organism: Mus musculus; assay: Distribution of compound in thyroid tissue of mice after 24 h injection time was determined; format: ADME, organism-based, Thyroid gland
Outline: (§2)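 Healthy athymic nude balb/c nu/nu mice (20–25 g) received 50–400 KBq radioiodinated bisphosphonate in 100 μL phosphate buffer, pH 6–7, by tail-vein injection. Three animals were sacrificed per time point. Thyroid-containing tissue was excised, weighed and gamma-counted. Values are % of injected dose, mean ± 1 SD of three mice.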

[5] = organism: Mus musculus; assay: Distribution of compound in spleen tissue of mice after 24 hr injection time was determined; format: ADME, organism-based; outline: as §1
[6] = organism: Mus musculus; assay: Distribution of compound in intestine tissue of mice after 24 hr injection time was determined; format: ADME, organism-based; outline: as §1
[7] = organism: Mus musculus; assay: Distribution of compound in femur tissue of mice after 24 hr injection time was determined; format: ADME, organism-based; outline: as §1
[8] = organism: Mus musculus; assay: Distribution of compound in skull tissue of mice after 24 hr injection time was determined; format: ADME, organism-based; outline: as §1
[9] = organism: Mus musculus; assay: Distribution of compound in liver tissue of mice after 24 hr injection time was determined; format: ADME, organism-based; outline: as §1
[10] = organism: Mus musculus; assay: Distribution of compound in stomach tissue of mice after 24 hr injection time was determined; format: ADME, organism-based; outline: as §1
[11] = organism: Mus musculus; assay: Distribution of compound in heart tissue of mice after 24 hr injection time was determined; format: ADME, organism-based; outline: as §1
[12] = organism: Rattus norvegicus; assay: Distribution of compound in kidney tissue of rats after 24 hr injection time was determined; format: ADME, organism-based
Outline: (§3)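 Healthy congenitally athymic nude rats (Han rnu/rnu Rowett, 60 g, both sexes) received 0.4 MBq radioiodinated bisphosphonate in 200 µL phosphate buffer pH 7 via tail vein. Three rats were sacrificed 24 h post-injection. Excised organs were weighed and gamma-counted. Values are % injected dose per gram tissue, mean ± 1 SD of three rats.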

[13] = organism: Mus musculus; assay: Distribution of compound in blood tissue of mice after 0.5 hr injection time was determined; format: ADME, organism-based; outline: as §1
[14] = organism: Mus musculus; assay: Distribution of compound in heart tissue of mice after 0.5 hr injection time was determined; format: ADME, organism-based; outline: as §1
[15] = organism: Rattus norvegicus; assay: Distribution of compound in lung tissue of rats after 24 hr injection time was determined; format: ADME, organism-based; outline: as §3
[16] = organism: Rattus norvegicus; assay: Distribution of compound in blood tissue of rats after 24 hr injection time was determined; format: ADME, organism-based; outline: as §3
[17] = organism: Mus musculus; assay: Distribution of compound in spleen tissue of mice after 2 hr injection time was determined; format: ADME, organism-based; outline: as §1
[18] = organism: Rattus norvegicus; assay: Distribution of compound in liver tissue of rats after 24 hr injection time was determined; format: ADME, organism-based; outline: as §3
[19] = organism: Mus musculus; assay: Distribution of compound in heart tissue of mice after 5 hr injection time was determined; format: ADME, organism-based; outline: as §1
[20] = organism: Rattus norvegicus; assay: Distribution of compound in stomach tissue of rats after 24 hr injection time was determined; format: ADME, organism-based; outline: as §3
[21] = organism: Mus musculus; assay: Distribution of compound in stomach tissue of mice after 2 hr injection time was determined; format: ADME, organism-based; outline: as §1
[22] = organism: Mus musculus; assay: Distribution of compound in spleen tissue of mice after 5 h injection time was determined; format: ADME, organism-based; outline: as §1
[23] = organism: Mus musculus; assay: Distribution of compound in lungs tissue of mice after 5 hr injection time was determined; format: ADME, organism-based, Lung; outline: as §1
[24] = organism: Mus musculus; assay: Distribution of compound in heart tissue of mice after 2 hr injection time was determined; format: ADME, organism-based; outline: as §1
[25] = organism: Mus musculus; assay: Distribution of compound in stomach tissue of mice after 5 hr injection time was determined; format: ADME, organism-based; outline: as §1
[26] = organism: Mus musculus; assay: Distribution of compound in liver tissue of mice after 5 hr injection time was determined; format: ADME, organism-based; outline: as §1
[27] = organism: Rattus norvegicus; assay: Distribution of compound in skull tissue of rats after 24 hr injection time was determined; format: ADME, organism-based; outline: as §3
[28] = organism: Mus musculus; assay: Distribution of compound in lungs tissue of mice after 2 hr injection time was determined; format: ADME, organism-based, Lung; outline: as §1
[29] = organism: Mus musculus; assay: Distribution of compound in kidneys tissue of mice after 5 hr injection time was determined; format: ADME, organism-based, Kidney; outline: as §1
[30] = organism: Mus musculus; assay: Distribution of compound in skull tissue of mice after 0.5 hr injection time was determined; format: ADME, organism-based; outline: as §1
[31] = organism: Mus musculus; assay: Distribution of compound in kidneys tissue of mice after 0.5 hr injection time was determined; format: ADME, organism-based, Kidney; outline: as §1
[32] = organism: Rattus norvegicus; assay: Distribution of compound in thyroid tissue of rats after 24 hr injection time was determined; format: ADME, organism-based, Thyroid gland
Outline: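 Healthy congenitally athymic nude rats (Han rnu/rnu Rowett, 60 g) received 0.4 MBq radioiodinated bisphosphonate in 200 μL phosphate buffer, pH 7, by tail-vein injection. Three rats were sacrificed 24 h after injection. Thyroid-containing tissue was excised, weighed and gamma-counted. Values are % of injected dose, mean ± 1 SD of three rats.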

[33] = organism: Mus musculus; assay: Distribution of compound in blood tissue of mice after 2 hr injection time was determined; format: ADME, organism-based; outline: as §1
[34] = organism: Rattus norvegicus; assay: Distribution of compound in femur tissue of rats after 24 h injection time was determined; format: ADME, organism-based; outline: as §3
[35] = organism: Mus musculus; assay: Distribution of compound in intestine tissue of mice after 2 hr injection time was determined; format: ADME, organism-based; outline: as §1
[36] = organism: Mus musculus; assay: Distribution of compound in thyroid tissue of mice after 5 h injection time was determined; format: ADME, organism-based, Thyroid gland; outline: as §2
[37] = organism: Mus musculus; assay: Distribution of compound in femur tissue of mice after 5 hr injection time was determined; format: ADME, organism-based; outline: as §1
[38] = organism: Mus musculus; assay: Distribution of compound in intestine tissue of mice after 0.5 hr injection time was determined; format: ADME, organism-based; outline: as §1
[39] = organism: Mus musculus; assay: Distribution of compound in thyroid tissue of mice after 0.5 hr injection time was determined; format: ADME, organism-based, Thyroid gland; outline: as §2
[40] = organism: Rattus norvegicus; assay: Distribution of compound in intestine tissue of rats after 24 hr injection time was determined; format: ADME, organism-based; outline: as §3
[41] = organism: Mus musculus; assay: Distribution of compound in femur tissue of mice after 2 hr injection time was determined; format: ADME, organism-based; outline: as §1
[42] = organism: Mus musculus; assay: Distribution of compound in blood tissue of mice after 5 h injection time was determined; format: ADME, organism-based; outline: as §1
[43] = organism: Mus musculus; assay: Distribution of compound in skull tissue of mice after 5 h injection time was determined; format: ADME, organism-based; outline: as §1
[44] = organism: Mus musculus; assay: Distribution of compound in spleen tissue of mice after 0.5 hr injection time was determined; format: ADME, organism-based; outline: as §1
[45] = organism: Mus musculus; assay: Distribution of compound in kidneys tissue of mice after 2 hr injection time was determined; format: ADME, organism-based, Kidney; outline: as §1
[46] = organism: Mus musculus; assay: Distribution of compound in stomach tissue of mice after 0.5 hr injection time was determined; format: ADME, organism-based; outline: as §1
[47] = organism: Mus musculus; assay: Distribution of compound in skull tissue of mice after 2 hr injection time was determined; format: ADME, organism-based; outline: as §1
[48] = organism: Mus musculus; assay: Distribution of compound in liver tissue of mice after 0.5 hr injection time was determined; format: ADME, organism-based; outline: as §1
[49] = organism: Rattus norvegicus; assay: Distribution of compound in spleen tissue of rats after 24 hr injection time was determined; format: ADME, organism-based; outline: as §3
[50] = organism: Mus musculus; assay: Distribution of compound in liver tissue of mice after 2 h injection time was determined; format: ADME, organism-based; outline: as §1
[51] = organism: Mus musculus; assay: Distribution of compound in intestine tissue of mice after 5 hr injection time was determined; format: ADME, organism-based; outline: as §1
[52] = organism: Mus musculus; assay: Distribution of compound in lungs tissue of mice after 0.5 h injection time was determined; format: ADME, organism-based, Lung; outline: as §1
[53] = organism: Mus musculus; assay: Distribution of compound in femur tissue of mice after 0.5 hr injection time was determined; format: ADME, organism-based; outline: as §1
[54] = organism: Rattus norvegicus; assay: Distribution of compound in heart tissue of rats after 24 hr injection time was determined; format: ADME, organism-based; outline: as §3
[55] = organism: Mus musculus; assay: Distribution of compound in thyroid tissue of mice after 2 hr injection time was determined; format: ADME, organism-based, Thyroid gland; outline: as §2

O=P(O)(O)C(CCc1cccc(I)c1)P(=O)(O)O
Injected [1]: 0.02%
Injected [2]: 0.21%
Injected [3]: 0.85%
Injected [4]: 0.02%
Injected [5]: 0.17%
Injected [6]: 0.05%
Injected [7]: 8.84%
Injected [8]: 10.36%
Injected [9]: 0.35%
Injected [10]: 0.04%
Injected [11]: 0.06%

O=P(O)(O)C(O)(Cc1cccc(I)c1)P(=O)(O)O
Injected [12]: 0.36%
Injected [13]: 15.92%
Injected [14]: 3.35%
Injected [15]: 0.05%
Injected [1]: 0.09%
Injected [2]: 0.54%
Injected [3]: 5.16%
Injected [16]: 0.01%
Injected [17]: 0.77%
Injected [18]: 0.18%
Injected [19]: 0.4%
Injected [4]: 0.06%
Injected [20]: 0.05%
Injected [21]: 1.79%
Injected [5]: 0.49%
Injected [22]: 0.47%
Injected [6]: 0.16%
Injected [23]: 0.61%
Injected [24]: 0.82%
Injected [25]: 0.38%
Injected [26]: 2.51%
Injected [27]: 5.84%
Injected [28]: 1.2%
Injected [29]: 7.17%
Injected [30]: 24.61%
Injected [7]: 37.79%
Injected [31]: 18.64%
Injected [32]: 0.02%
Injected [33]: 1.36%
Injected [8]: 21.34%
Injected [34]: 16.44%
Injected [35]: 1%
Injected [36]: 0.49%
Injected [37]: 30.3%
Injected [38]: 1.07%
Injected [39]: 0.51%
Injected [40]: 0.03%
Injected [41]: 45.54%
Injected [42]: 0.82%
Injected [43]: 19.14%
Injected [44]: 2.02%
Injected [45]: 13.3%
Injected [46]: 3.22%
Injected [47]: 26.49%
Injected [9]: 2.27%
Injected [48]: 3.88%
Injected [10]: 0.13%
Injected [49]: 0.09%
Injected [50]: 3.36%
Injected [51]: 0.45%
Injected [52]: 5.41%
Injected [53]: 45.03%
Injected [11]: 0.18%
Injected [54]: 0.04%
Injected [55]: 0.19%
